Experimental data from ChEMBL document CHEMBL1147099, “In vitro and in vivo antibacterial activities of heteroaryl isothiazolones against resistant gram-positive pathogens” (Antimicrob Agents Chemother, 2007).
≈ marks a conversion by molar mass, not a printed value.

Legend:
Staphylococcus aureus [1] = test: Effect on cellular viability of methicillin-sensitive Staphylococcus aureus ATCC 29213 by measuring the time required for recovery at 10 times MIC after 1 hr; assay type: functional
How it was run: (§1)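 S. aureus in log phase, approximately 2–4 × 10^7 CFU/ml in CAMHB, was exposed to 10× MIC for 1 h at 35 to 37°C with shaking, then diluted 1:1,000 into prewarmed CAMHB. Viable counts were taken hourly for 4 to 8 h. PAE = T − C, the time to a 1-log10 rise, treated versus untreated. Mean of two independent experiments.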

Staphylococcus aureus [2] = test: Antibacterial activity against methicillin-susceptible Staphylococcus aureus after 24 hrs by broth microdilution method; assay type: functional
How it was run: (§2)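 Broth microdilution per CLSI in cation-adjusted Mueller-Hinton II broth, final inoculum approximately 5 × 10^5 CFU/ml. Plates were incubated aerobically at 35 to 37°C for 24 h. MIC was the lowest concentration giving no visible growth. Reserpine, where used, was at a final concentration of 20 μg/ml.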

Enterococcus faecalis = test: Antibacterial activity against Enterococcus faecalis; assay type: functional
How it was run: (§3)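 Aerobic isolates run by CLSI broth microdilution in cation-adjusted Mueller-Hinton II broth (streptococci plus 2–5% lysed horse blood), about 5 × 10^5 CFU/ml final; 24 h at 35–37°C aerobically; MIC read as lowest concentration without visible growth.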

Enterococcus faecium = test: Antibacterial activity against Enterococcus faecium; assay type: functional; how it was run: as §3
Streptococcus pyogenes = test: Antibacterial activity against Streptococcus pyogenes; assay type: functional; how it was run: as §3
[3] = Cmax in mouse at 20 mg/kg, sc; assay type: ADME, organism-based; design: dose 20 mg/kg, route subcutaneous; settings: in vivo
How it was run: (§4)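 Fasted mice given one subcutaneous dose (20 or 50 mg/kg); blood taken from groups of three at 0.08, 0.25, 0.5, 1, 2, 4, 8, 24 h. Plasma protein-precipitated with cold acetonitrile plus internal standard, LC-MS/MS (C8, positive ESI, SRM); calibration 5–15,000 ng/ml. Noncompartmental analysis of mean concentrations; AUC to last quantifiable point by linear trapezoidal rule.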

[4] = Cmax in mouse at 50 mg/kg, sc; assay type: ADME, organism-based; design: dose 50 mg/kg, route subcutaneous; settings: in vivo; how it was run: as §4
[5] = AUC (0-24 hrs) in mouse at 20 mg/kg, sc; assay type: ADME, organism-based; design: time < 24 hr, dose 20 mg/kg, route subcutaneous; settings: plasma; how it was run: as §4
[6] = AUC (0-24 hrs) in mouse at 50 mg/kg, sc; assay type: ADME, organism-based; design: time < 24 hr, dose 50 mg/kg, route subcutaneous; settings: plasma; how it was run: as §4
[7] = Plasma half life in mouse at 20 mg/kg, sc; assay type: ADME, organism-based; design: dose 20 mg/kg, route subcutaneous
[8] = Plasma half life in mouse at 50 mg/kg, sc; assay type: ADME, organism-based; design: dose 50 mg/kg, route subcutaneous
[9] = Tmax in mouse at 20 mg/kg, sc; assay type: ADME, organism-based; design: dose 20 mg/kg, route subcutaneous; settings: in vivo; how it was run: as §4
[10] = Tmax in mouse at 50 mg/kg, sc; assay type: ADME, organism-based; design: dose 50 mg/kg, route subcutaneous; settings: in vivo; how it was run: as §4
Staphylococcus aureus [11] = test: Antibacterial activity against methicillin-resistant Staphylococcus aureus after 24 hrs by broth microdilution method; assay type: functional; how it was run: as §2
Streptococcus pneumoniae = test: Antibacterial activity against Streptococcus pneumoniae by agar dilution method; assay type: functional
Streptococcus viridans = test: Antibacterial activity against Streptococcus viridans after 24 hrs by broth microdilution method; assay type: functional
How it was run: (§5)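 CLSI broth microdilution in cation-adjusted Mueller-Hinton II broth, final inoculum about 5 × 10^5 CFU/ml for most strains; streptococci supplemented with 2–5% lysed horse blood, H. influenzae in Haemophilus test medium. Aerobic incubation at 35–37°C for 24 h; MIC = lowest concentration with no visible growth.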

Staphylococcus aureus [12] = test: Antibacterial activity against […] Staphylococcus aureus ATCC 29213 in presence of 20 ug/ml reserpine after 24 hrs by broth microdilution method; assay type: functional; settings: ATCC 29213, 24 h; how it was run: as §2
Staphylococcus aureus [13] = test: Antibacterial activity against ethidium bromide-resistant Staphylococcus aureus BSA678 after 24 hrs by broth microdilution method; assay type: functional; settings: BSA678, 24 h; how it was run: as §2
Neisseria gonorrhoeae = test: Antibacterial activity against Neisseria gonorrhoeae after 24 hrs by broth microdilution method; assay type: functional; how it was run: as §5
Staphylococcus aureus [14] = test: Antibacterial activity against ethidium bromide-resistant Staphylococcus aureus Mu50 after 24 hrs by broth microdilution method; assay type: functional; settings: Mu50, 24 h; how it was run: as §2
Staphylococcus aureus [15] = test: Antibacterial activity against […] Staphylococcus aureus ATCC 29213 after 24 hrs by broth microdilution method; assay type: functional; settings: ATCC 29213, 24 h; how it was run: as §2
Staphylococcus aureus [16] = test: Antibacterial activity against ethidium bromide-resistant Staphylococcus aureus Mu50 in presence of 20 ug/ml reserpine after 24 hrs by broth microdilution method; assay type: functional; settings: Mu50, 24 h; how it was run: as §2
Staphylococcus aureus [17] = test: Antibacterial activity against ethidium bromide-resistant Staphylococcus aureus BSA643 after 24 hrs by broth microdilution method; assay type: functional; settings: BSA643, 24 h; how it was run: as §2
Staphylococcus aureus [18] = test: microbe, parasite or virus in culture; settings: Mu50
Staphylococcus aureus [19] = test: Effect on cellular viability of methicillin-resistant Staphylococcus aureus Mu50 at 10 times MIC by measuring the time required for recovery at 10 times MIC after 1 hr; assay type: functional; how it was run: as §1
Staphylococcus aureus [20] = test: Antibacterial activity in CD1 mouse inoculated with methicillin-sensitive Staphylococcus aureus ATCC 13709 in thigh assessed as reduction of CFU/thigh at 10 mg/kg, sc after 4 hrs; assay type: functional; settings: route subcutaneous
How it was run: (§6)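 Female CD-1 mice (19 to 28 g) were made neutropenic with cyclophosphamide 150 mg/kg i.p. at 4 days and 1 day before infection. Each thigh was injected i.m. with 0.1 ml of S. aureus suspension. A single s.c. dose was given 2 h postinfection, in groups of three mice. Thighs were homogenized in PBS and plated on trypticase soy agar overnight at 37°C. CFU/thigh was compared with controls at the time of treatment.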

Staphylococcus aureus [21] = test: Antibacterial activity in CD1 mouse inoculated with methicillin-sensitive Staphylococcus aureus ATCC 13709 in thigh assessed as reduction of bacterial population at 10 mg/kg, sc after 24 hrs; assay type: functional; settings: route subcutaneous; how it was run: as §6
Staphylococcus aureus [22] = test: Antibacterial activity in CD1 mouse inoculated with methicillin-resistant Staphylococcus aureus ATCC 33591 in thigh assessed as reduction of bacterial population at 10 mg/kg, sc after 4 hrs; assay type: functional; settings: route subcutaneous; how it was run: as §6
Staphylococcus aureus [23] = test: Antibacterial activity in CD1 mouse inoculated with methicillin-resistant Staphylococcus aureus ATCC 33591 in thigh assessed as reduction of bacterial population at 10 mg/kg, sc after 6 hrs; assay type: functional; settings: route subcutaneous; how it was run: as §6
Staphylococcus aureus [24] = test: Antibacterial activity in CD1 mouse inoculated with methicillin-resistant Staphylococcus aureus ATCC 33591 in thigh assessed as reduction of bacterial population at 10 mg/kg, sc after 8 hrs; assay type: functional; settings: route subcutaneous; how it was run: as §6
Staphylococcus aureus [25] = test: Antibacterial activity in CD1 mouse inoculated with methicillin-resistant Staphylococcus aureus ATCC 33591 in thigh assessed as reduction of bacterial population at 10 mg/kg, sc after 24 hrs; assay type: functional; settings: route subcutaneous; how it was run: as §6

SMILES	Post anitbiotic effect (Staphylococcus aureus [1])	MIC50 (Staphylococcus aureus [2])	MIC90 (Staphylococcus aureus [2])	MIC50 (Enterococcus faecalis)	MIC90 (Enterococcus faecalis)	MIC50 (Enterococcus faecium)	MIC90 (Enterococcus faecium)	Cmax [3]	Cmax [4]	AUC(0-t) at 24 h [5]	AUC(0-t) at 24 h [6]	Tmax [9]	Tmax [10]	MIC50 (Staphylococcus aureus [11])	MIC90 (Staphylococcus aureus [11])	MIC50 (Streptococcus pneumoniae)	MIC (Staphylococcus aureus [13])	MIC (Staphylococcus aureus [14])	MIC (Staphylococcus aureus [15])	MIC (Staphylococcus aureus [17])	further results
CCN1CC(C(=O)O)C(=O)c2cc(F)c(N3CCNCC3)cc21 (centres undefined)	1.6 h	–	–	–	–	–	–	–	–	–	–	–	–	–	–	–	–	–	–	–	–
CC(=O)NCC1CN(c2ccc(N3CCOCC3)c(F)c2)C(=O)O1 (single isomer, unassigned) [LINEZOLID]	–	2 µg/mL (≈ 5.93 µM)	2 µg/mL (≈ 5.93 µM)	2 µg/mL (≈ 5.93 µM)	> 16 µg/mL	2 µg/mL (≈ 5.93 µM)	2 µg/mL (≈ 5.93 µM)	12200 ng/mL	25500 ng/mL	29100 ng·h/mL	112000 ng·h/mL	30 min	60 min	2 µg/mL (≈ 5.93 µM)	2 µg/mL (≈ 5.93 µM)	1 µg/mL (≈ 2.96 µM)	–	–	–	–	MIC50 (Streptococcus pyogenes): 1 µg/mL (≈ 2.96 µM); MIC90 (Streptococcus pyogenes): 1 µg/mL (≈ 2.96 µM); half-life [7]: 70.2 min; half-life [8]: 131 min; MIC90 (Streptococcus pneumoniae): 1 µg/mL (≈ 2.96 µM); MIC50 (Streptococcus viridans): 1 µg/mL (≈ 2.96 µM); MIC90 (Streptococcus viridans): 1 µg/mL (≈ 2.96 µM)
O=C(O)c1cn(C2CC2)c2cc(N3CCNCC3)c(F)cc2c1=O [CIPROFLOXACIN]	–	–	–	–	–	–	–	3360 ng/mL	7720 ng/mL	5950 ng·h/mL	14400 ng·h/mL	30 min	30 min	–	–	–	> 64 µg/mL	32 µg/mL (≈ 96.6 µM)	0.25 µg/mL (≈ 0.754 µM)	128 µg/mL (≈ 386 µM)	MIC (Staphylococcus aureus [12]): 0.25 µg/mL; MIC50 (Neisseria gonorrhoeae): 0.004 µg/mL (≈ 0.0121 µM); MIC90 (Neisseria gonorrhoeae): 0.008 µg/mL (≈ 0.0241 µM); MIC (Staphylococcus aureus [16]): 32 µg/mL; MIC (Staphylococcus aureus [18]): > 64 µg/mL
CC[n+]1c(-c2ccccc2)c2cc(N)ccc2c2ccc(N)cc21.[Br-] [HOMIDIUM BROMIDE]	–	–	–	–	–	–	–	–	–	–	–	–	–	–	–	–	4 µg/mL	64 µg/mL	4 µg/mL	16 µg/mL	MIC (Staphylococcus aureus [12]): 0.03 µg/mL; MIC (Staphylococcus aureus [16]): 64 µg/mL
COc1c(N2C[C@@H]3CCCN[C@@H]3C2)c(F)cc2c(=O)c(C(=O)O)cn(C3CC3)c12 [MOXIFLOXACIN]	1.6 h	–	–	–	–	–	–	–	–	–	–	–	–	–	–	–	> 64 µg/mL	4 µg/mL (≈ 9.96 µM)	0.06 µg/mL (≈ 0.149 µM)	16 µg/mL (≈ 39.9 µM)	Post anitbiotic effect (Staphylococcus aureus [19]): 1.5 h; MIC (Staphylococcus aureus [18]): 64 µg/mL (≈ 159 µM)
CN[C@H](CC(C)C)C(=O)N[C@H]1C(=O)N[C@@H](CC(N)=O)C(=O)N[C@H]2C(=O)N[C@H]3C(=O)N[C@H](C(=O)N[C@H](C(=O)O)c4cc(O)cc(O)c4-c4cc3ccc4O)[C@H](O)c3ccc(c(Cl)c3)Oc3cc2cc(c3O[C@@H]2O[C@H](CO)[C@@H](O)[C@H](O)[C@H]2O[C@H]2C[C@](C)(N)[C@H](O)[C@H](C)O2)Oc2ccc(cc2Cl)[C@H]1O [VANCOMYCIN]	–	1 µg/mL (≈ 0.69 µM)	2 µg/mL (≈ 1.38 µM)	2 µg/mL (≈ 1.38 µM)	> 32 µg/mL	> 32 µg/mL	> 32 µg/mL	–	–	–	–	–	–	1 µg/mL (≈ 0.69 µM)	8 µg/mL (≈ 5.52 µM)	0.5 µg/mL (≈ 0.345 µM)	–	–	–	–	CFU/ml (Staphylococcus aureus [20]): 0.31; CFU/ml (Staphylococcus aureus [21]): 1.37; CFU/ml (Staphylococcus aureus [22]): 0.32; CFU/ml (Staphylococcus aureus [23]): 0.49; CFU/ml (Staphylococcus aureus [24]): 0.58; CFU/ml (Staphylococcus aureus [25]): 0.31; MIC90 (Streptococcus pneumoniae): 0.5 µg/mL (≈ 0.345 µM); MIC50 (Streptococcus viridans): 0.5 µg/mL (≈ 0.345 µM); MIC90 (Streptococcus viridans): 1 µg/mL (≈ 0.69 µM)
